Data on three compounds can be found in ChEMBL document CHEMBL4184225, “Discovery of selective 2,4-diaminoquinazoline toll-like receptor 7 (TLR 7) agonists” (Bioorg Med Chem Lett, 2018).

Data set [1] is described as follows: Plasma clearance in Sprague-Dawley rat at 2.5 mg/kg, iv. Format: ADME, organism-based.
The next data set relates to Rattus norvegicus. As to the kind of experiment: Plasma clearance in Sprague-Dawley rat at 2.5 mg/kg, iv relative hepatic blood flow. Format: ADME, organism-based. As to conditions: in vivo.
Data set [2] in a line: Cmax in Sprague-Dawley rat portal vein at 10 mg/kg, po. Format: ADME, organism-based. Set-up: dose 10 mg/kg, route oral. The method in brief: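 Healthy male Sprague-Dawley rats given a single oral dose of 10 mg/kg. Portal vein plasma, systemic plasma and liver sampled. Cmax and Tmax determined, and AUC over 0–last. Liver/plasma ratio calculated from AUC(0-last).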
Data set [3] relates to Mus musculus. Description: Induction of IFN-alpha production in C57BL/6 mouse plasma assessed as time for peak induction of IFN-alpha at 5 mg/kg, po administered as single dose by ELISA. Format: functional. The method in brief:
(§1)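 Healthy C57BL/6 mice given a single oral dose (1 or 5 mg/kg). Mouse IFN-α measured by ELISA in plasma and liver homogenates over time. Peak level (Fmax) and time of peak recorded. Three mice per time point, reported as geometric mean.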

Data set [4] relates to Mus musculus. Description: Induction of IFN-alpha production in C57BL/6 mouse liver assessed as time for peak induction of IFN-alpha at 5 mg/kg, po administered as single dose by ELISA. Format: functional. The method in brief:
as §1

The nature of data set [5]: Tmax in C57BL/6 mouse at 5 mg/kg, po administered as single dose. Format: ADME, organism-based. Particulars: in vivo. The method in brief:
(§2)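 Healthy C57BL/6 mice given a single oral dose (1 or 5 mg/kg). Plasma and liver drug levels measured over time to give Tmax, Cmax and AUC0-last. Three mice per time point, reported as geometric mean.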

Data set [6] can be described thus: Ratio of drug level in liver to plasma in C57BL/6 mouse at 1 mg/kg, po administered as single dose. As to conditions: liver and plasma, 5 mg/kg, in the assay text read “5 mg/kg” for “1 mg/kg”. Format: ADME, organism-based. The method in brief: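 Single oral dose to healthy C57BL/6 mice. Liver and plasma drug exposure measured, three mice per time point as geometric mean, and expressed as liver-to-plasma ratio.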

Data set [7] is described as follows: Cmax in C57BL/6 mouse plasma at 5 mg/kg, po administered as single dose. Format: ADME, organism-based. Details: dose 5 mg/kg, route oral. The procedure, abridged:
as §2

Data set [8] is described as follows: Cmax in C57BL/6 mouse liver at 5 mg/kg, po administered as single dose. It counts as ADME, organism-based. Set-up: dose 5 mg/kg, route oral. As to conditions: in vivo. The method in brief:
as §2

Data set [9] is described as follows: AUClast in C57BL/6 mouse plasma at 5 mg/kg, po administered as single dose. It counts as ADME, organism-based. Details: dose 5 mg/kg, route oral, time 0 - last. The procedure, abridged:
as §2

Data set [10] in a line: AUClast in C57BL/6 mouse liver at 5 mg/kg, po administered as single dose. Particulars: in vivo. It counts as ADME, organism-based. The procedure, abridged: as §2
The subject of data set [11] is Mus musculus. Description: Induction of IFN-alpha production in C57BL/6 mouse plasma assessed as peak IFN-alpha level at 5 mg/kg, po administered as single dose by ELISA. It counts as functional. The method in brief:
as §1

In data set [12] the test system is Mus musculus. As to the kind of experiment: Induction of IFN-alpha production in C57BL/6 mouse liver assessed as peak IFN-alpha level at 5 mg/kg, po administered as single dose by ELISA. It counts as functional. The method in brief: as §1
In data set [13] the test system is Mus musculus. As to the kind of experiment: Induction of IFN-alpha production in C57BL/6 mouse plasma assessed as time for peak induction of IFN-alpha at 1 mg/kg, po administered as single dose by ELISA. It counts as functional. The method in brief:
as §1

In data set [14] the test system is Mus musculus. Description: Induction of IFN-alpha production in C57BL/6 mouse liver assessed as time for peak induction of IFN-alpha at 1 mg/kg, po administered as single dose by ELISA. Format: functional. The procedure, abridged: as §1
Data set [15] is described as follows: Tmax in C57BL/6 mouse at 1 mg/kg, po administered as single dose. As to conditions: in vivo. It counts as ADME, organism-based. The method in brief:
as §2

A short description of data set [16]: Cmax in C57BL/6 mouse plasma at 1 mg/kg, po administered as single dose. It counts as ADME, organism-based. Details: dose 1 mg/kg, route oral. The method in brief: as §2
The nature of data set [17]: AUClast in C57BL/6 mouse plasma at 1 mg/kg, po administered as single dose. It counts as ADME, organism-based. Details: dose 1 mg/kg, time 0 - last, route oral. The procedure, abridged: as §2
A short description of data set [18]: Cmax in C57BL/6 mouse liver at 1 mg/kg, po administered as single dose. It counts as ADME, organism-based. Set-up: dose 1 mg/kg, route oral. The method in brief:
as §2

Data set [19] can be described thus: AUClast in C57BL/6 mouse liver at 1 mg/kg, po administered as single dose. Format: ADME, organism-based. Details: dose 1 mg/kg, time 0 - last, route oral. The procedure, abridged: as §2
Data set [20] has as its system Mus musculus. As to the kind of experiment: Induction of IFN-alpha production in C57BL/6 mouse plasma assessed as peak IFN-alpha level at 1 mg/kg, po administered as single dose by ELISA. Format: functional. The method in brief:
as §1

The subject of data set [21] is Mus musculus. Description: Induction of IFN-alpha production in C57BL/6 mouse liver assessed as peak IFN-alpha level at 1 mg/kg, po administered as single dose by ELISA. It counts as functional. The procedure, abridged:
as §1

`CCCCNc1nc(N)nc2cccc(C(=O)N(C)Cc3ccccc3)c12`: the clearance in [1] stood at 55 mL/min/kg. Also, the CL in the data set with Rattus norvegicus was determined as 79%. In data set [2], this compound yielded a Cmax of 209 ng/mL.

For the compound `CCCCNc1nc(N)nc2cccc(C(=O)N[C@@H](C)c3ccccc3)c12`, the Cmax in data set [2] was 276 ng/mL; in data set [7], 142 ng/mL; in data set [8], 3230 ng/g. Moreover, the Time in the data set on Mus musculus [3] and in the data set with Mus musculus [4] was 4 h each time. For the same compound, the Tmax in data set [5] was determined as 60 min. Further, the Kp in data set [6] amounted to 23. The AUC(0-t) in data set [9] was 365 ng·h/mL. The compound further returned an AUClast in data set [10] of 6619 ng·h/g. Moreover, the Fmax is 2800 pg/mL with Mus musculus [11] and 325 pg/mg in the data set with Mus musculus [12].

On to `CCCCNc1nc(N)nc2ccccc12`, for which the clearance in data set [1] worked out at 163 mL/min/kg. Also, the Cmax in [2] is 583 ng/mL; in data set [16], 3 ng/mL; in data set [18] it was 207 ng/mL. Further, the Time in the data set with Mus musculus [13] and in the data set on Mus musculus [14] was 1 h throughout. Moreover, the Tmax in data set [15] was found to be 30 min. Also, the figures for the area under the curve AUC(0-t) in [17] and in data set [19] were 3 ng·h/mL and 133 ng·h/mL, respectively. Also, the Fmax worked out at 315 pg/mL in the data set on Mus musculus [20] and 200 pg/mg with Mus musculus [21].
